Laboratory results from ChEMBL document CHEMBL4477201, “Imidazopyridine and Pyrazolopiperidine Derivatives as Novel Inhibitors of Serine Palmitoyl Transferase” (J Med Chem, 2016).
Activity calls are given as the source filed them. The calls are words filed in the database; no cut-off is given here.

How the values were obtained:
Mus musculus [1] = experiment: Reduction in serum insulin in diet-induced obese C57BL6 mouse at 25 mg/kg, po qd for 4 weeks by oral glucose tolerance test relative to lean control; type: functional, organism-based
Procedure, shortened: (§1)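 After 4 weeks of oral dosing, DIO mice underwent an oral glucose tolerance test. Insulin and glucose AUC compared with lean mice; trend assessed by ANOVA trend analysis.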

Mus musculus [2] = experiment: Reduction in total plasma ceramide level in C57BL6 mouse administered through gavage after 6 hrs by mass spectrometry relative to vehicle-treated control; type: functional
Procedure, shortened: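 Normal C57bl6 mice given a single oral dose at six dose levels, n=3 per group. Plasma collected 6 h post dose. C16:0, C20:0, C22:0, C24:0 and C24:1 ceramides measured by mass spectrometry and summed; total reduction calculated versus vehicle. ED50 derived from the dose-response; mean ± SEM.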

Mus musculus [3] = experiment: Reduction in total plasma ceramide level in diet-induced obese C57BL6 mouse administered daily through oral gavage for 28 days measured 2 hrs post last dose relative to lean control; type: functional, organism-based
Procedure, shortened: (§2)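 DIO mice dosed orally for 28 days, with myriocin as positive control and lean mice as reference. Total and C18:0 plasma ceramides measured 2 h after the final dose.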

[4] = Drug uptake in diet-induced obese C57Bl/6 mouse serum at 10 mg/kg, po qd for 4 weeks measured 6 hrs post last dose; type: ADME, organism-based; conditions: read-out: Drug uptake
Procedure, shortened: (§3)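 Male DIO mice dosed orally for 4 weeks. Sacrificed 6 h after the last dose. Compound measured in serum (ng/mL) and liver (ng/g), and the liver:serum ratio calculated.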

[5] = AUC (0 to 24 hrs) in Sprague-Dawley rat at 1 mg/kg, iv; type: ADME, organism-based; design: time < 24 hr, dose 1 mg/kg, route intravenous; conditions: in vivo
Procedure, shortened: (§4)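 Single dose to fasted male Sprague Dawley rats, IV at 1 mg/kg or oral at 3 mg/kg. Plasma levels followed to derive AUC0-24hr, Cmax, half-life, Vdss and oral bioavailability.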

[6] = target: T1, Serine palmitoyltransferase 1 (Homo sapiens, UniProt O15269); experiment: Inhibition of human SPT1 expressed in microsomes of HEK293 cells incubated for 1hr by LC/MS analysis
T1 sequence (O15269 whole entry): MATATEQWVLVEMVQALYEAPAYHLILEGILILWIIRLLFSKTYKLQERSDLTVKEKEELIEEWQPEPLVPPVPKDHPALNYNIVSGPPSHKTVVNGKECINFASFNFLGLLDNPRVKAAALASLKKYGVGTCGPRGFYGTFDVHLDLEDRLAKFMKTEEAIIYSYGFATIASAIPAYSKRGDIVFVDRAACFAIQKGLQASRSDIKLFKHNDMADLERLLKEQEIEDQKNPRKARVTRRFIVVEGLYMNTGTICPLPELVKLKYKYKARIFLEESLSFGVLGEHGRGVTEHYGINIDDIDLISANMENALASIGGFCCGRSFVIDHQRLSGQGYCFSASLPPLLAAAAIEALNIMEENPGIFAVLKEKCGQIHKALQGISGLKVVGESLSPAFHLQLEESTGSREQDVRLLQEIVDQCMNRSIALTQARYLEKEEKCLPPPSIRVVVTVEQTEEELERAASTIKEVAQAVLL
Procedure, shortened: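 SPT source was a microsomal fraction from HEK293 cells, with serine and palmitoyl coenzyme A as substrates. Formation of 3-ketodeoxysphinganine quantified by LC/MS. Inhibition determined at 10 concentrations per compound to give IC50.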

[7] = Drug uptake in diet-induced obese C57Bl/6 mouse liver at 1 mg/kg, po qd for 4 weeks measured 6 hrs post last dose; type: ADME, organism-based; conditions: read-out: Drug uptake; procedure, shortened: as §3
[8] = Volume of distribution at steady state in Sprague-Dawley rat at 3 mg/kg,po; type: ADME, organism-based; conditions: in vivo
Procedure, shortened: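 Male Sprague Dawley rats, fasted, single oral dose of 3 mg/kg. A parallel arm received 1 mg/kg IV. Plasma was sampled for pharmacokinetics over 0-24 hr. Steady-state volume of distribution is reported […], in mL/kg.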

[9] = Drug uptake in diet-induced obese C57Bl/6 mouse serum at 3 mg/kg, po qd for 4 weeks measured 6 hrs post last dose; type: ADME, organism-based; conditions: read-out: Drug uptake; procedure, shortened: as §3
[10] = Drug uptake in diet-induced obese C57Bl/6 mouse liver at 25 mg/kg, po qd for 4 weeks measured 6 hrs post last dose; type: ADME, organism-based; conditions: read-out: Drug uptake; procedure, shortened: as §3
[11] = Ratio of drug uptake in diet-induced obese C57Bl/6 mouse liver to serum at 10 mg/kg, po qd for 4 weeks measured 6 hrs post last dose; type: ADME, organism-based; procedure, shortened: as §3
Mus musculus [12] = experiment: Reduction in plasma C18:0 ceramide level in diet-induced obese C57BL6 mouse at 1 to 60 mg/kg administered daily through oral gavage for 28 days measured 2 hrs post last dose relative to lean control; type: functional, organism-based; procedure, shortened: as §2
[13] = Drug uptake in diet-induced obese C57Bl/6 mouse serum at 0.1 mg/kg, po qd for 4 weeks measured 6 hrs post last dose; type: ADME, organism-based; conditions: read-out: Drug uptake; procedure, shortened: as §3
[14] = target: T1, Serine palmitoyltransferase 1; experiment: (§5) Inhibition of SPT1 in human MCF7 cells assessed as suppression of 14C-serine incorporation into ceramide incubated for 2 hrs in presence of 4-HPR; type: cell-based
Procedure, shortened: (§6)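 Human MCF-7 cells incubated 2 h with a range of compound concentrations or DMSO control media. Medium contained 14C-serine plus 25 uM 4-HPR to activate SPT. 14C-serine-labeled ceramide products quantified to give EC50.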

[15] = target: T2, Serine palmitoyltransferase 1 (Homo sapiens) (UniProt O15269); experiment: as §5; type: cell-based; procedure, shortened: as §6
T2 sequence (whole entry): T1 sequence (O15269 whole entry)

Rattus norvegicus [16] = experiment: Reduction in vLDL level in cholic acid/cholesterol-fed Sprague-Dawley rat model of dyslipidemia at 1 to 60 mg/kg administered bid through oral gavage measured after 1 week by FPLC analysis relative to vehicle-treated control; type: functional, organism-based
Procedure, shortened: (§7)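 Sprague Dawley rats fed a cholic acid/cholesterol diet for 14 days, then dosed orally BID for 7 days at five dose levels, n=6. Serum ceramides and VLDL and HDL cholesterol compared with vehicle (dose 0). Mean ± SEM; Dunnett's test, p<0.05.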

[17] = Drug uptake in diet-induced obese C57Bl/6 mouse liver at 0.1 mg/kg, po qd for 4 weeks measured 6 hrs post last dose; type: ADME, organism-based; conditions: read-out: Drug uptake; procedure, shortened: as §3
Mus musculus [18] = experiment: Reduction in blood glucose in diet-induced obese C57BL6 mouse at 25 mg/kg, po qd for 4 weeks by oral glucose tolerance test relative to lean control; type: functional, organism-based; procedure, shortened: as §1
[19] = Drug uptake in diet-induced obese C57Bl/6 mouse liver at 3 mg/kg, po qd for 4 weeks measured 6 hrs post last dose; type: ADME, organism-based; conditions: read-out: Drug uptake; procedure, shortened: as §3
[20] = Dissociation constant, pKa of the compound; type: physicochemical
[21] = Drug uptake in diet-induced obese C57Bl/6 mouse serum at 1 mg/kg, po qd for 4 weeks measured 6 hrs post last dose; type: ADME, organism-based; conditions: read-out: Drug uptake; procedure, shortened: as §3
[22] = Volume of distribution at steady state in Sprague-Dawley rat at 1 mg/kg, iv; type: ADME, organism-based; conditions: in vivo, read-out: Vdss; procedure, shortened: as §4
[23] = Drug uptake in diet-induced obese C57Bl/6 mouse serum at 25 mg/kg, po qd for 4 weeks measured 6 hrs post last dose; type: ADME, organism-based; conditions: read-out: Drug uptake; procedure, shortened: as §3
[24] = Ratio of drug uptake in diet-induced obese C57Bl/6 mouse liver to serum at 25 mg/kg, po qd for 4 weeks measured 6 hrs post last dose; type: ADME, organism-based; procedure, shortened: as §3
Rattus norvegicus [25] = experiment: Increase in HDL level in cholic acid/cholesterol-fed Sprague-Dawley rat model of dyslipidemia administered bid through oral gavage measured after 1 week by FPLC analysis relative to vehicle-treated control; type: functional, organism-based; procedure, shortened: as §7
Mus musculus [26] = experiment: Reduction in total liver ceramide level in diet-induced obese C57BL6 mouse at 1 to 60 mg/kg administered daily through oral gavage for 28 days measured 6 hrs post last dose relative to lean control; type: functional, organism-based
Procedure, shortened: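 Liver total ceramide levels measured in DIO mice after 4 weeks of oral dosing.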

[27] = Oral bioavailability in Sprague-Dawley rat at 3 mg/kg; type: ADME, organism-based; conditions: in vivo; procedure, shortened: as §4

For `CCCCCCC(=O)N1CCc2c(c(-c3ccc(C(C)(C)C(=O)O)cc3)nn2C)C1`, the Activity (Mus musculus [1]) was “Active”, the Activity (Mus musculus [2]) was “Dose-dependent effect” and the ED50 (Mus musculus [2]; C57BL6, po) was 8.8 mg/kg. The Activity (Mus musculus [3]) was “Dose-dependent effect”, the concentration at 6 h [4] was 855 ng/mL and the AUC(0-t) at 24 h [5] was 190 ng·h/mL. For the same molecule, the IC50 [6] was 63.9 nM, the concentration at 6 h [7] was 61200 ng/g and the Vdss [8] was 126 L/kg. It also gave a concentration at 6 h [9] of 665 ng/mL, a concentration at 6 h [10] of 119000 ng/g and a Kp at 6 h [11] of 152. The Activity (Mus musculus [12]) was “Active”, the concentration at 6 h [13] was 5 ng/mL and the EC50 [14] was 4220 nM. The inhibition [15] was “Dose-dependent effect”, the Activity (Rattus norvegicus [16]) was “inactive” and the concentration at 6 h [17] was 26500 ng/g. The Activity (Mus musculus [18]) was “Active”, the concentration at 6 h [19] was 83800 ng/g and the pKa [20] was 4.19. For the same molecule, the concentration at 6 h [21] was 141 ng/mL, the Vd [22] was 8.33 L/kg and the concentration at 6 h [23] was 1210 ng/mL. For the same molecule, the Kp at 6 h [24] was 99, the Activity (Rattus norvegicus [25]) was “Dose-dependent effect” and the Activity (Mus musculus [26]) was “Active”. The bioavailability [27] was 33%.
